# Calls of active or inactive are those of the source. No cut-off for these calls is given here.
# How the values were obtained:
# Histone deacetylase 1 [1] = molecular target: T1, Histone deacetylase 1 (Homo sapiens, UniProt Q13547); assay: Inhibition of recombinant full length human C-terminal His/flag-tagged HDAC1 expressed in baculovirus infected Sf9 insect cells after 30 mins by fluorescence assay
# A549 = assay: cells; type: functional, cell-based; conditions: Homo sapiens, A549, 72 h
# HCT-116 [2] = assay: cells; type: functional, cell-based; conditions: Homo sapiens, HCT-116, 72 h
# HepG2 = assay: cells; type: functional, cell-based; conditions: Homo sapiens, HepG2, 72 h
# [3] = molecular target: T2, Nicotinamide phosphoribosyltransferase (Homo sapiens, UniProt P43490); assay: Inhibition of NAMPT (unknown origin) using NAM as substrate incubated for 5 mins followed by substrate addition measured after 15 mins by fluorometric method
# Target sequence in this assay (P43490 whole entry): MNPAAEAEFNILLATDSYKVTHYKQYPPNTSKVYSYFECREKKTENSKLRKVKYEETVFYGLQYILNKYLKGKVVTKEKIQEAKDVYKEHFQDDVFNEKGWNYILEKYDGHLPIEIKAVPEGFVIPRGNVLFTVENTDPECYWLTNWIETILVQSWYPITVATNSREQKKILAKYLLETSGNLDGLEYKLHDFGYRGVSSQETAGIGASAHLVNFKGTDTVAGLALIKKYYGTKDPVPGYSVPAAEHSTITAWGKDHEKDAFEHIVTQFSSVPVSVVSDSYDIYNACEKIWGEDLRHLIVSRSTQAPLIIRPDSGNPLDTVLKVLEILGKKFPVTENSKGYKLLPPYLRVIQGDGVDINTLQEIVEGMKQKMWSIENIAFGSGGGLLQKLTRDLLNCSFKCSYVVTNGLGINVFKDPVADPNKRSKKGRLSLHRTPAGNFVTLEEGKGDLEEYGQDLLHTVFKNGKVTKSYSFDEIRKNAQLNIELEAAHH
# Mus musculus [4] = assay: Toxicity in BALB/C nude mouse xenografted with human HCT116 cells assessed as body weight loss at 25 mg/kg, ip bid administered for 21 consecutive days measured every 3 days; type: organism-based; conditions: in vivo, 72 h
# How it was run: (§1)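 HCT116 tumour xenografts were grown in nude mice. Agents were given ip twice daily for 21 consecutive days. Tumour growth and body weight were followed. Tumour growth inhibition (TGI) and relative increment ratio (T/C) were derived. Data are mean ± standard deviation, compared with the control group by Student's t test.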
# [5] = molecular target: T3, Protein deacetylase HDAC6 (Homo sapiens, UniProt Q9UBN7); assay: Inhibition of recombinant human full length C-terminal flag-tagged HDAC6 expressed in baculovirus infected Sf9 insect cells after 30 mins by fluorescence assay
# T3 sequence (Q9UBN7 whole entry): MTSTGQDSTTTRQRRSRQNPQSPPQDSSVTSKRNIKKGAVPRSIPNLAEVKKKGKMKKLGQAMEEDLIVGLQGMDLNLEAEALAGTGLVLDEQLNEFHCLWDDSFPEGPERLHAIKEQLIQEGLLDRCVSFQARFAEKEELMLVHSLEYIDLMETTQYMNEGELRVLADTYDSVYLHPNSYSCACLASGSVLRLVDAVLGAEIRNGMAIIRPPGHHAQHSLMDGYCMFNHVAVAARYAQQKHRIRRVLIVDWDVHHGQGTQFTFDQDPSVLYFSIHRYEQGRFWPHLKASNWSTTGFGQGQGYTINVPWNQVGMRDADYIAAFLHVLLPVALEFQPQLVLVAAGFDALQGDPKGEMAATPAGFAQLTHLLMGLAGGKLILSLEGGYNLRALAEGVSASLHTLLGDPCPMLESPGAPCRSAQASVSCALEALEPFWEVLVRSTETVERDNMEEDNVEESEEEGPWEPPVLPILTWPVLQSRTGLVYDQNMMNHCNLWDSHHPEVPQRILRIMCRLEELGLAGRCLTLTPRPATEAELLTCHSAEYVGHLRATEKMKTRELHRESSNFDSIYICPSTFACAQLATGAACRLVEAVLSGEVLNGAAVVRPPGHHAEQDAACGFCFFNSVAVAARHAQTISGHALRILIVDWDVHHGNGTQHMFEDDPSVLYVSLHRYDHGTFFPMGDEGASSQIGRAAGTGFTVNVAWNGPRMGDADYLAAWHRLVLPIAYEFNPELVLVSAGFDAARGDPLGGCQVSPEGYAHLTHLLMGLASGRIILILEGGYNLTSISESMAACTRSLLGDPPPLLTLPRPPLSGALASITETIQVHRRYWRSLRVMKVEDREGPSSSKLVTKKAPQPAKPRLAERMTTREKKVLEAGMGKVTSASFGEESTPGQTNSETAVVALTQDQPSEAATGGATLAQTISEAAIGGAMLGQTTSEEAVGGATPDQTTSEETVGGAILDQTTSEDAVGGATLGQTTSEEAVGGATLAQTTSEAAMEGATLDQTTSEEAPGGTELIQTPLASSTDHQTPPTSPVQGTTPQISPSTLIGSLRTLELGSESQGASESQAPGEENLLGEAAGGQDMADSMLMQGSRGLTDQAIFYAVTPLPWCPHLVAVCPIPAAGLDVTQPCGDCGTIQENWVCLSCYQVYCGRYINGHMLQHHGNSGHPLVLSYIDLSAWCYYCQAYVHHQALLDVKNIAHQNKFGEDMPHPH
# [6] = molecular target: T4, Histone deacetylase (Homo sapiens) (UniProt Q13547+O15379+Q9UBN7+Q92769+Q9UQL6+Q8WUI4+Q9BY41+Q96DB2+P56524+Q9UKV0+Q969S8); assay: Inhibition of HDAC in human HCT116 cells assessed as increase in acetyl-histone H4 level at 1 to 5 uM after 24 hrs by Western blot analysis; type: cell-based
# How it was run: (§2)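 HCT116 cells were treated for 24 h at 1 μM and 5 μM. Acetylated histone H3 and acetylated histone H4 were detected by Western blot.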
# [7] = molecular target: T4, Histone deacetylase (Homo sapiens); assay: Inhibition of HDAC in human HCT116 cells assessed as increase in acetyl-histone H3 level at 1 to 5 uM after 24 hrs by Western blot analysis; type: cell-based; how it was run: as §2
# Histone deacetylase 8 = molecular target: T5, Histone deacetylase 8 (Homo sapiens, UniProt Q9BY41); assay: Inhibition of recombinant human full length C-terminal His-tagged HDAC8 expressed in baculovirus infected Sf9 insect cells after 30 mins by fluorescence assay
# T5 sequence (Q9BY41 whole entry): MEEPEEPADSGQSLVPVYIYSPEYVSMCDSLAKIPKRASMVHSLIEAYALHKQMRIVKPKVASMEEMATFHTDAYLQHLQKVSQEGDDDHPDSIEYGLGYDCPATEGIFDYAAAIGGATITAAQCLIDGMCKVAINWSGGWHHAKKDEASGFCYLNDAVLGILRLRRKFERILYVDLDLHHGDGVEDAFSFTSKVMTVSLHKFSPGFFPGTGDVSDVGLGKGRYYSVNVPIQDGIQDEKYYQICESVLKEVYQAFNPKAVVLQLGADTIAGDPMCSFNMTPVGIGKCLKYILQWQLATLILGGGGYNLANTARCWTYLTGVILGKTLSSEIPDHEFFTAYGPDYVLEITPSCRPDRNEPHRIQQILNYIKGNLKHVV
# Histone deacetylase 1 [8] = molecular target: T1, Histone deacetylase 1; assay: Potency index, ratio of SAHA IC50 to compound IC50 for recombinant human full length C-terminal His/flag-tagged HDAC1 expressed in baculovirus infected Sf9 insect cells
# [9] = molecular target: T2, Nicotinamide phosphoribosyltransferase; assay: Inhibition of NAMPT in human HCT116 cells assessed as decrease in cellular NAD+ level after 24 hrs by MTT dye based spectrophotometric analysis; type: cell-based
# How it was run: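 HCT116 cells were exposed to a concentration series for 24 h. Cellular NAD+ level was measured and concentration–response curves were fitted.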
# Target sequence in this assay (P43490 whole entry, looked up): as the sequence (P43490 whole entry) above
# HCT-116 [10] = assay: animal or person; type: functional, Homo sapiens; conditions: Mus musculus, HCT-116, ip, 72 h, read-out: TGI
# Histone deacetylase 2 = Histone deacetylase 2 (Homo sapiens, UniProt Q92769)
# Histone deacetylase 4 = Histone deacetylase 4 (Homo sapiens, UniProt P56524); assay: Inhibition of recombinant human N-terminal GST-tagged HDAC4 (612 to end residues) expressed in baculovirus infected Sf9 insect cells after 30 mins by fluorescence assay
# Sequence of Histone deacetylase 4 (P56524 whole entry): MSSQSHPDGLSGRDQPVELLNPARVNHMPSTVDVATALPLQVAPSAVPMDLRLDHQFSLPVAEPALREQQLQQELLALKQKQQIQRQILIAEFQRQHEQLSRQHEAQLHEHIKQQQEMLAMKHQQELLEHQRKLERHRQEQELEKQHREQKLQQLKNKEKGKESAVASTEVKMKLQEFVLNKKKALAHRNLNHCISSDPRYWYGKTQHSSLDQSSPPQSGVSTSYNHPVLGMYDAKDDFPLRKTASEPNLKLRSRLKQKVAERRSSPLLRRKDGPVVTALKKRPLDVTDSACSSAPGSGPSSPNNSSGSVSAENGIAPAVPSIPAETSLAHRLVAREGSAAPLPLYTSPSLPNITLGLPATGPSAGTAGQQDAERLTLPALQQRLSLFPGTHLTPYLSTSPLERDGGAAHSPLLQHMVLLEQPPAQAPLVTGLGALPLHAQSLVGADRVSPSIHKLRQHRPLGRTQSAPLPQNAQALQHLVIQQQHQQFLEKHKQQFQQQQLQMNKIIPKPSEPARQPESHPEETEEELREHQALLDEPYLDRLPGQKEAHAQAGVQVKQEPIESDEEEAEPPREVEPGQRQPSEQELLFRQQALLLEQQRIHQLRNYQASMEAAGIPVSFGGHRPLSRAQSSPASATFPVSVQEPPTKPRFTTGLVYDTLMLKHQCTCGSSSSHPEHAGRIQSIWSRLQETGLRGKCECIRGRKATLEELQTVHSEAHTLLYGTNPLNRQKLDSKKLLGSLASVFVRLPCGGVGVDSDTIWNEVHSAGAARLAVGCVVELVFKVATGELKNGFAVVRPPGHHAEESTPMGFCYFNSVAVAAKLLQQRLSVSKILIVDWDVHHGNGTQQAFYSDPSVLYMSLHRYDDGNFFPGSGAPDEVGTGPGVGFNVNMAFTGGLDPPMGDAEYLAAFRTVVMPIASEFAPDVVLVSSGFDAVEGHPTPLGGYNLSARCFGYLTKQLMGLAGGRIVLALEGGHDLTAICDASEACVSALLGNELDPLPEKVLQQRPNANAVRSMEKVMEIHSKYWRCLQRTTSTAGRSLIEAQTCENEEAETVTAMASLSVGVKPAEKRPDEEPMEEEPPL
# [11] = molecular target: T2, Nicotinamide phosphoribosyltransferase; assay: Binding affinity to NAMPT in human HCT116 cells assessed as change in melting temperature at 10 uM after 3 hrs by CETSA; type: cell-based
# Target sequence in this assay (P43490 whole entry, looked up): as the sequence (P43490 whole entry) above
# [12] = molecular target: Histone deacetylase 3/NCoR1 (Homo sapiens, UniProt O15379); assay: Inhibition of human recombinant HDAC3/GST-tagged NCOR1 DAD (397 to 503 residues) expressed in baculovirus expression system after 30 mins by fluorescence assay
# Sequence of Histone deacetylase 3/NCoR1 (O15379 whole entry, the tested form may be a part): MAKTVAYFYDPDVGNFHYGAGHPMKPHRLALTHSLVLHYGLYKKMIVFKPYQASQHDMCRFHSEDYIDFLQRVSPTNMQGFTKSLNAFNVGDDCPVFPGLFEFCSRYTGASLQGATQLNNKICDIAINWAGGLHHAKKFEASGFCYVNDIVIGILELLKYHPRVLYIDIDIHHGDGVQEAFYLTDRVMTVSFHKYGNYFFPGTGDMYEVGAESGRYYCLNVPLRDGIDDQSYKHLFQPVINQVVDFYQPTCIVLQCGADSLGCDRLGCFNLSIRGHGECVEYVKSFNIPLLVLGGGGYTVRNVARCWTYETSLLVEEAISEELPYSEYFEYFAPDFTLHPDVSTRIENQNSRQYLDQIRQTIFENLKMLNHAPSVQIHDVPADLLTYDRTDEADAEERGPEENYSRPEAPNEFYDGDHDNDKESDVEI
# Sequence of Histone deacetylase 3/NCoR1 (O75376 whole entry, further chain, the tested form may be a part): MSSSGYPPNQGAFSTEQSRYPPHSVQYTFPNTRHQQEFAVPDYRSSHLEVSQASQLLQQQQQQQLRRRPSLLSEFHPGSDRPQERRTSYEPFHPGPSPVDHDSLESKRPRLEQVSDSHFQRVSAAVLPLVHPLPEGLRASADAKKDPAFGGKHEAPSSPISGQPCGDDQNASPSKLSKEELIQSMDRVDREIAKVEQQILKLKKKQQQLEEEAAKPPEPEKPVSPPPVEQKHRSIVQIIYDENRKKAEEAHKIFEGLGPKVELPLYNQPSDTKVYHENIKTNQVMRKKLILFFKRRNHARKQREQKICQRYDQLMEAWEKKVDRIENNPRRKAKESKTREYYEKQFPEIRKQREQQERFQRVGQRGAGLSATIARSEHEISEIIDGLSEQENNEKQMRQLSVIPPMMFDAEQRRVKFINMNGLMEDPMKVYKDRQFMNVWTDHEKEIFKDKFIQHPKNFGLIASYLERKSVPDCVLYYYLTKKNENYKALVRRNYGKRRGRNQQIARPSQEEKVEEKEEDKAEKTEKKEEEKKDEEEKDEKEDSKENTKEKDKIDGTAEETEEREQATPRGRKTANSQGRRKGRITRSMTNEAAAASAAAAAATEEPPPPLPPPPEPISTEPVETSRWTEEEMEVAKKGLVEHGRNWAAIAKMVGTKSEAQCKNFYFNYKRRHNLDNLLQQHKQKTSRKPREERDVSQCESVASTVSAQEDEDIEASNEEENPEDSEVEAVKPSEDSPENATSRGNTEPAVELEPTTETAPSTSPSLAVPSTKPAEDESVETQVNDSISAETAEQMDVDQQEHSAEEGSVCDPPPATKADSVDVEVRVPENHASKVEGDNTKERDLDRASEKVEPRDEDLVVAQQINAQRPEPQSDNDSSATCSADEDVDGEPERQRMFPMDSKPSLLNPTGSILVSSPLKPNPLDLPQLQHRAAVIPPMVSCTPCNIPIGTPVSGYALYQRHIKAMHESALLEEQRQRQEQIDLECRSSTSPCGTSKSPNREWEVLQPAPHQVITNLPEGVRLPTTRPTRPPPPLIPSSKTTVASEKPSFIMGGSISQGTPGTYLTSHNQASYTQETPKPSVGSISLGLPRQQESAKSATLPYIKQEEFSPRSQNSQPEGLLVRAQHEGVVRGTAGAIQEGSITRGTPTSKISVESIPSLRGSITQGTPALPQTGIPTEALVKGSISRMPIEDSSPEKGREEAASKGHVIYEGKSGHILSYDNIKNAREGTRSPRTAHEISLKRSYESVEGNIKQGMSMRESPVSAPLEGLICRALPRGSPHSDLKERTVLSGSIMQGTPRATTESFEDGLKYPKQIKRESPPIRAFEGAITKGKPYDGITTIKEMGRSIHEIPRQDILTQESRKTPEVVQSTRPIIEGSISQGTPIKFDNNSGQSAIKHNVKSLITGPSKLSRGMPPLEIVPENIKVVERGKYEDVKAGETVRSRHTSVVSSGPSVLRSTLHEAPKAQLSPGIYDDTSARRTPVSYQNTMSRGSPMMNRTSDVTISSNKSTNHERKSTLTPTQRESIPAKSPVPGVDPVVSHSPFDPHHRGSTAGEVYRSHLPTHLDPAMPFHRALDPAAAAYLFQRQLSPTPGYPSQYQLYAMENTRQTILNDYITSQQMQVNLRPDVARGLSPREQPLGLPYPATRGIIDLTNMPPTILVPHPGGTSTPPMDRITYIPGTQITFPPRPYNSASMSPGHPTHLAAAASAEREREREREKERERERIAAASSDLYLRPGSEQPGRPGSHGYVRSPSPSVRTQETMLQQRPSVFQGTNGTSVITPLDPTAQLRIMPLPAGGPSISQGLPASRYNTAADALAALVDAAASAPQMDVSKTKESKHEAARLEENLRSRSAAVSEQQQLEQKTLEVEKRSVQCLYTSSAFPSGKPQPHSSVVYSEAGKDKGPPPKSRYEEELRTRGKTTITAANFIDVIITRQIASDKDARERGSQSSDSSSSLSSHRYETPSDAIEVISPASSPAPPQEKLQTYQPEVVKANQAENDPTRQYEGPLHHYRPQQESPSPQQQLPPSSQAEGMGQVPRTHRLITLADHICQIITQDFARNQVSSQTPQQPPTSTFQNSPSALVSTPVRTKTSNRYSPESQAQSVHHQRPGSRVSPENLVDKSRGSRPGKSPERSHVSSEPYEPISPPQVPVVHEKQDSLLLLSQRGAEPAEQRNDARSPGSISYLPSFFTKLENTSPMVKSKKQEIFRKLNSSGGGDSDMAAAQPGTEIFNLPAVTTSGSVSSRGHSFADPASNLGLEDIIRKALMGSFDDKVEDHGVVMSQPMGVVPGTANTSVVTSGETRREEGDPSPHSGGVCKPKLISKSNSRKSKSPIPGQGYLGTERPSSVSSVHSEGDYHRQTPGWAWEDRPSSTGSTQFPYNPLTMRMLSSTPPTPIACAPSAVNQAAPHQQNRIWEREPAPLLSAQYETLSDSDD
# HCT-116 [13] = assay: Antitumor activity against human HCT116 cells xenografted in BALB/C nude mouse assessed as tumor growth inhibition at 15 mg/kg, ip bid administered for 21 consecutive days measured every 3 days; type: functional; conditions: HCT-116, ip, 72 h, read-out: TGI; how it was run: as §1
# Mus musculus [14] = assay: Toxicity in BALB/C nude mouse xenografted with human HCT116 cells assessed as body weight loss at 15 mg/kg, ip bid administered for 21 consecutive days measured every 3 days; type: organism-based; conditions: in vivo, 72 h; how it was run: as §1
# T1 sequence (Q13547 whole entry): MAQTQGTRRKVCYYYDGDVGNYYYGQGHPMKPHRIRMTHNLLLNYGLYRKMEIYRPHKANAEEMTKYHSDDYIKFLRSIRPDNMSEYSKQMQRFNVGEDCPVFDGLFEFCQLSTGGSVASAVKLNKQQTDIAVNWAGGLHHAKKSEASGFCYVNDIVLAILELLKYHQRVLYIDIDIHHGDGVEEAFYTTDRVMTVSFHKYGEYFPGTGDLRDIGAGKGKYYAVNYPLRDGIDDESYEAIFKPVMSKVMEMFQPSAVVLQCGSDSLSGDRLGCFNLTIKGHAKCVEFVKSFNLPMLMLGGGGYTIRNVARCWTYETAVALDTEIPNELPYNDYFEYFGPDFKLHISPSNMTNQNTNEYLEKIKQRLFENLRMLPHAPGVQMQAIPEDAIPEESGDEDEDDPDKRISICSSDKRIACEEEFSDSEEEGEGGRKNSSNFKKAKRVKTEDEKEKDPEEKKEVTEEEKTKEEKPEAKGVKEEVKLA
SMILES,IC50 (Histone deacetylase 1 [1]),IC50 (A549),IC50 (HCT-116 [2]),IC50 (HepG2),IC50 [3],also measured
O=C(CCCCCCCN(Cc1ccc(F)cc1)c1ncc(C(=O)NCCCn2ccnc2)s1)NO,0.044 µM,6.6 µM,63 µM,26 µM,0.018 µM,–
O=C(/C=C/c1ccc(CN(Cc2ccc(F)cc2)c2ncc(C(=O)NCCCn3ccnc3)s2)cc1)NO,0.091 µM,2.7 µM,83 µM,13 µM,0.014 µM,–
CC(C)CCN(CCCCCC(=O)NO)c1ncc(C(=O)NCCCn2ccnc2)s1,0.06 µM,13 µM,85 µM,106 µM,0.02 µM,–
CC(C)CCN(CCCCCCC(=O)NO)c1ncc(C(=O)NCCCn2ccnc2)s1,0.002 µM,5.2 µM,30 µM,24 µM,0.015 µM,Activity (Mus musculus [4]): Non-Toxic; IC50 [5]: 0.00064 µM; inhibition [6]: Dose-dependent effect; inhibition [7]: Dose-dependent effect; IC50 (Histone deacetylase 8): 0.204 µM; Ratio IC50 (Histone deacetylase 1 [8]): 10; inhibition [9]: Active; inhibition in vivo at 25 mg/kg (HCT-116 [10]): 42%; IC50 (Histone deacetylase 2): 0.0068 µM; IC50 (Histone deacetylase 4): 12 µM; ΔTm [11]: 3.01 °C; IC50 [12]: 0.00067 µM
O=C(NO)c1ccc(CN(Cc2ccc(F)cc2)c2ncc(C(=O)NCCCn3ccnc3)s2)cc1,0.046 µM,7.3 µM,99 µM,79 µM,0.014 µM,–
O=C(CCCCCCN(Cc1ccc(F)cc1)c1ncc(C(=O)NCCCn2ccnc2)s1)NO,0.036 µM,9.7 µM,9.7 µM,9.4 µM,0.019 µM,IC50 [5]: 0.0062 µM; inhibition [6]: Dose-dependent effect; inhibition [7]: Dose-dependent effect; IC50 (Histone deacetylase 8): 0.351 µM; inhibition [9]: Active; IC50 (Histone deacetylase 2): 0.033 µM; IC50 (Histone deacetylase 4): 21 µM; ΔTm [11]: 7.36 °C; IC50 [12]: 0.0041 µM
CC(C)CCN(CCCCCCC(=O)NO)c1ncc(C(=O)NCc2cccnc2)s1,0.036 µM,19 µM,12 µM,7 µM,0.22 µM,–
O=C(CCCCCCC(=O)Nc1ccccc1)NO [VORINOSTAT],–,–,–,–,–,Activity (Mus musculus [4]): Non-Toxic
O=C(CCCCCN(Cc1ccc(F)cc1)c1ncc(C(=O)NCCCn2ccnc2)s1)NO,0.1 µM,54 µM,19 µM,30 µM,0.007 µM,–
O=C(/C=C/c1cccnc1)NCCCCC1CCN(C(=O)c2ccccc2)CC1 [DAPORINAD],–,3.7 µM,–,–,–,inhibition in vivo at 15 mg/kg (HCT-116 [13]): 39%; Activity (Mus musculus [14]): Non-Toxic
O=C(CCCCCCN(Cc1ccc(F)cc1)c1ncc(C(=O)NCc2cccnc2)s1)NO,0.095 µM,22 µM,17 µM,14 µM,0.47 µM,–

# Source: ChEMBL document CHEMBL4138269, “Dual NAMPT/HDAC Inhibitors as a New Strategy for Multitargeting Antitumor Drug Discovery” (ACS Med Chem Lett, 2018)
